The source of these data is ChEMBL document CHEMBL4480404, “Discovery of Lipophilic Bisphosphonates That Target Bacterial Cell Wall and Quinone Biosynthesis” (J Med Chem, 2019).

Data set [1] relates to Staphylococcus aureus. Briefly: Antibacterial activity against Staphylococcus aureus Newman after 12 hrs. It counts as functional. Particulars: read-out: ED50 (the source's name). An outline of the steps:
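Log-phase S. aureus culture in tryptic soy broth (OD600 ~0.3, then diluted 500-fold). Inhibitors two-fold serially diluted across 12 wells from a 100 µM–1 mM start; 37 °C, 200 rpm, 12 h; OD600 read for growth inhibition.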

In data set [2] the test system is Bacillus subtilis. Put plainly: Antibacterial activity against Bacillus subtilis (Ehrenberg) Cohn ATCC 6051 in absence of fetal bovine serum after 12 hrs. It counts as functional. Particulars: (Ehrenberg) Cohn ATCC 6051, 12 h, read-out: ED50 (the source's name). An outline of the steps: (§1)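 Log-phase B. subtilis diluted 500-fold into LB containing 0%, 4% or 10% fetal bovine serum. Inhibitor threefold serially diluted across 12 wells from a 100 µM–1 mM start; incubated 12 h at 37 °C with 200 rpm shaking; growth inhibition by OD600.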

Data set [3] has as its system Bacillus subtilis. Put plainly: Antibacterial activity against Bacillus subtilis (Ehrenberg) Cohn ATCC 6051 after 12 hrs. The format is functional. Particulars: (Ehrenberg) Cohn ATCC 6051, 12 h, read-out: ED50 (the source's name). The method, boiled down: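 Log-phase LB culture (grown to OD600 ~0.3, then diluted 500-fold) exposed to two-fold serial dilutions of inhibitor starting at 100 µM–1 mM across 12 wells; 37 °C, 200 rpm shaking, 12 h. OD600 read and ED50 fitted; duplicate or triplicate.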

Data set [4] concerns Bacillus subtilis. Put plainly: Antibacterial activity against Bacillus subtilis (Ehrenberg) Cohn ATCC 6051 in presence of 10% fetal bovine serum after 12 hrs. The format is functional. Particulars: (Ehrenberg) Cohn ATCC 6051, 12 h, read-out: ED50 (the source's name). The method, boiled down: as §1
Data set [5] can be described thus: Growth inhibition of HEK293 cells after 24 hrs by MTT assay. It counts as cell-based. Particulars: human, read-out: ED50. The method, boiled down: (§2)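 HEK293 cells in DMEM (4.5 g/L glucose) with 10% FBS and 1% penicillin-streptomycin, seeded at 10⁵ cells/mL. Inhibitor from 10 mM stock diluted threefold across 10 wells; 37 °C for 24 or 96 h.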
A general note: Formazan colour is commonly taken as a measure of viable cells.

Data set [6] relates to Bacillus anthracis. Put plainly: Antibacterial activity against Bacillus anthracis Sterne after 12 hrs. The format is functional. Particulars: read-out: ED50 (the source's name).
Data set [7] concerns Candida albicans. Briefly: microbe, parasite or virus in culture. The format is functional. Particulars: CAI-4, 12 h, read-out: ED50 (the source's name).
Data set [8] is described as follows: Lipophilicity, log D of the compound at pH 7.4. Conditions: buffer. The format is physicochemical.
In data set [9] the test system is Bacillus subtilis. Put plainly: Antibacterial activity against Bacillus subtilis (Ehrenberg) Cohn ATCC 6051 assessed as growth inhibition in presence of HMBPP and MK4 after 12 hrs. It counts as functional, organism-based. Conditions: (Ehrenberg) Cohn ATCC 6051, 12 h. An outline of the steps: (§3)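 Rescue format: log-phase B. subtilis in LB with rescue agent(s) at 50 µM each, alone or as pairwise combinations of UP, MK-4, FPP or HMBPP. Inhibitor diluted threefold across 12 wells from a 100 µM–1 mM start; 37 °C, 200 rpm, 12 h. Growth inhibition read as OD600; ED50-based fold-rescue; duplicate.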

The subject of data set [10] is Bacillus subtilis. Put plainly: Antibacterial activity against Bacillus subtilis (Ehrenberg) Cohn ATCC 6051 assessed as growth inhibition in presence of FPP and UP after 12 hrs. It counts as functional, organism-based. Conditions: (Ehrenberg) Cohn ATCC 6051, 12 h. An outline of the steps:
as §3

For data set [11], the system named is Bacillus subtilis. Put plainly: Antibacterial activity against Bacillus subtilis (Ehrenberg) Cohn ATCC 6051 assessed as growth inhibition in presence of FPP after 12 hrs. The format is functional, organism-based. Conditions: (Ehrenberg) Cohn ATCC 6051, 12 h. An outline of the steps: as §3
Data set [12] can be described thus: Growth inhibition of HEK293 cells after 96 hrs by MTT assay. It counts as cell-based. Conditions: human, read-out: ED50. An outline of the steps: as §2
Data set [13] has as its system Bacillus subtilis. Put plainly: Antibacterial activity against Bacillus subtilis (Ehrenberg) Cohn ATCC 6051 assessed as growth inhibition in presence of MK7 after 12 hrs. The format is functional, organism-based.
For data set [14], the target named is T1, Farnesyl pyrophosphate synthase (Homo sapiens, UniProt P14324).
T1 sequence (P14324 whole entry): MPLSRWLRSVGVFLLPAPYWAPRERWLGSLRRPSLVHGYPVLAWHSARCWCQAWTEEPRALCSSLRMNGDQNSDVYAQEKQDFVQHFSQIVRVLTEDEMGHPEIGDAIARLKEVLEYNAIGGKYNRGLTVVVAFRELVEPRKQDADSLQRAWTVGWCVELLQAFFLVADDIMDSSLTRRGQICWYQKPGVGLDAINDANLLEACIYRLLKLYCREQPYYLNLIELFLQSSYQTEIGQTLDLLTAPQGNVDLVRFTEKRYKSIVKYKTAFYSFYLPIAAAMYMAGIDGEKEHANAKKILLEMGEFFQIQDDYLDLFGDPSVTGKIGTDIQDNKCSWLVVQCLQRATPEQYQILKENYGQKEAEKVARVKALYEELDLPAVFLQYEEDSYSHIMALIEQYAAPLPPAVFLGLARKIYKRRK
Briefly: Inhibition of human FPPS using IPP and GPP.

Data set [15] has as its system Clostridioides difficile. Put plainly: Antibacterial activity against Clostridioides difficile ATCC 1870 after 48 hrs. It counts as functional. Conditions: ATCC 1870, 48 h. The method, boiled down: (§4)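 Grown anaerobically 48 h at 37 °C on brain heart infusion agar supplemented with yeast extract, L-cysteine, vitamin K1 and hemin. Inoculum set to a 0.5 McFarland standard, then diluted in supplemented BHI broth to ~5 × 10^5 CFU/mL. Broth dilution over 64–0.5 μM, incubated anaerobically 48 h at 37 °C. MIC read visually as lowest concentration inhibiting growth.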

For data set [16], the target named is T1, Farnesyl pyrophosphate synthase. Briefly: Inhibition of human FPPS using IPP and GPP as substrate. The method, boiled down:
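Expressed HsFPPS at 0.15 μM with 50 μM IPP and 50 μM GPP, 25°C, in 20 mM HEPES pH 7.5, 150 mM NaCl, 500 μM MgCl2. Enzyme preincubated 30 min at room temperature with serially diluted compound. Continuous MESG/PNP phosphate-release read-out, with pyrophosphatase added. At least 3 runs on different days; pooled data fitted by nonlinear regression for IC50.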

The subject of data set [17] is Clostridioides difficile. Briefly: Antibacterial activity against Clostridioides difficile ATCC 43255 after 48 hrs. It counts as functional. Particulars: ATCC 43255, 48 h. The method, boiled down: as §4
For data set [18], the system named is Bacillus subtilis. Put plainly: Antibacterial activity against Bacillus subtilis (Ehrenberg) Cohn ATCC 6051 assessed as growth inhibition in presence of decaprenyl phosphate after 12 hrs. The format is functional, organism-based.
Data set [19] relates to Bacillus subtilis. Put plainly: Antibacterial activity against Bacillus subtilis (Ehrenberg) Cohn ATCC 6051 assessed as growth inhibition in presence of HMBPP after 12 hrs. It counts as functional, organism-based. Conditions: (Ehrenberg) Cohn ATCC 6051, 12 h. The method, boiled down:
as §3

Data set [20] can be described thus: Inhibition of Escherichia coli OPPS using IPP as substrate.
Data set [21] relates to Mycolicibacterium smegmatis. Briefly: Antibacterial activity against Mycobacterium smegmatis MC2 155 ATCC 700084 after 48 hrs. Conditions: MC2 155 ATCC 700084, 48 h, read-out: ED50 (the source's name). It counts as functional. The method, boiled down:
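Culture grown 36–48 h, diluted 1000-fold in Middlebrook 7H9 with 10% ADC, 0.5% glycerol, 0.05% Tween 80; inhibitors started at 100 µM–1 mM, threefold serial dilution across 10 wells; 37 °C, 200 rpm, 48 h; OD600 read-out.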

Data set [22] is described as follows: Binding affinity to Staphylococcus aureus HepPPS.

As usually defined, the logD is the decadic logarithm of the distribution of all forms, ionised or not, between an organic phase and buffer at a given pH. A word on the IC50: it is the concentration that gives 50% inhibition. What is called MIC is the smallest concentration in the dilution series that meets the test's criterion for growth inhibition. Low readings indicate greater potency, high ones weaker potency. A word on the Kd: it is the constant that tells how readily two partners part at equilibrium.

Values after ≈ are worked out from the molar mass of the structure shown. Active and inactive are the calls of the source. Bounds are passed on as bounds.

For `O=P([O-])(O)C(Cn1cc[n+](CCCc2ccc(F)c(F)c2)c1)P(=O)(O)O` (stereo not drawn), the EC50 was 30 µg/mL (≈ 73.1 µM) in data set [1]; 26 µg/mL (≈ 63.4 µM) in [2]; over 100 µg/mL in [3]; 38 µg/mL in [4]; over 100 µg/mL in [6]; 2 µg/mL (≈ 4.88 µM) in data set [7]. Further, in data set [5], the GI50 at 24 h came to 600 µM.
Turning to `CC(C)CCCC(C)CCOc1ccnc(NC(P(=O)(O)O)P(=O)(O)O)c1` (stereo not drawn), the log distribution coefficient (logD) in data set [8] (read-out: logD) was -1.63. Also, the GI50 at 24 h in data set [5] turned out to be 1300 µM.
On to `CCCCCCCCCCCc1ccc[n+](CC(P(=O)([O-])O)P(=O)(O)O)c1` (stereo not drawn), for which, in data set [8], the logD was -4.07. Besides, the EC50 in data set [4] was found to be 2 µg/mL. The GI50 at 24 h in data set [5] came to 220 µM.
Take `CC(C)CCCC(C)CCc1cnc(NCC(P(=O)(O)O)P(=O)(O)O)s1` (stereo not drawn): the logD in data set [8] (read-out: logD) is -2.12.
For `CC(C)CCCC(C)CCOc1ccc[n+](CC(P(=O)([O-])O)P(=O)(O)O)c1` (stereo not drawn), the IC50 turned out to be 8.9 µg/mL in [9]; 8.9 µg/mL in data set [10]; 3.5 µg/mL in [11]; 0.23 µM in [14]; 0.23 µM in data set [16]; 2.1 µg/mL in [19]. Further, the EC50 in data set [2] was found to be 1 µg/mL (≈ 2.36 µM); in data set [4] it was 1.7 µg/mL. In addition, the GI50 at 96 h in [12] was 76 µM. The result in [13] and in [18] was Active. Also, in [5], the GI50 at 24 h worked out at 620 µM. For the same molecule, the minimum inhibitory concentration (MIC) in [15] and in data set [17] was 6.8 µg/mL (≈ 16.1 µM) each time.
Take `CC(C)CCCC(C)c1cnc(NCC(P(=O)(O)O)P(=O)(O)O)s1` (stereo not drawn): the logD in data set [8] (read-out: logD) is -2.96.
With `CCCCCCCCCCOc1cccc(CC(O)(P(=O)(O)O)P(=O)(O)O)c1`, the IC50 in data set [14] came to 550 µM; in data set [20], 11 µM.
With `CCCCCCCCOc1cccc(C(=O)Nc2ccc(F)cc2C(=O)O)c1`, the EC50 in data set [1] was 3 to 8 µg/mL (≈ 7.74 to 20.6 µM); in data set [3] it was 3 to 8 µg/mL (≈ 7.74 to 20.6 µM); in data set [6], 3 to 8 µg/mL (≈ 7.74 to 20.6 µM); in data set [21], 3 to 8 µg/mL (≈ 7.74 to 20.6 µM); in data set [7] it was over 50 µg/mL.
On to `CC(C)CCCC(C)CCSc1cc[n+](CC(P(=O)([O-])O)P(=O)(O)O)cc1` (stereo not drawn), for which the logD in [8] is reported as -5.08. For the same molecule, the GI50 at 24 h in data set [5] came to 1000 µM.
Turning to `CC(C)=CCC/C(C)=C/CC/C(C)=C/COP(=O)(O)OP(=O)(O)O` [FARNESYL DIPHOSPHATE], the Kd in data set [22] is 35 µM.
`CC(C)CCCC(C)CCCc1cc[n+](CC(P(=O)([O-])O)P(=O)(O)O)cc1` (stereo not drawn) returned a log distribution coefficient (logD) in [8] of -4.71. In addition, the EC50 in [2] is 2.3 µg/mL (≈ 5.46 µM); in [4] it was 78 µg/mL. In data set [12], the GI50 at 96 h is over 1000 µM. In addition, in [5], the GI50 at 24 h was 700 µM.
As to `CCCCCCCCCCCCCCOc1cccc(O)c1C(=O)O`, the EC50 in [7] was over 50 µg/mL.
In the case of `CC(C)CCCC(C)CCCn1cc[n+](CC(P(=O)([O-])O)P(=O)(O)O)c1` (stereo not drawn), the logD in data set [8] is on record as -5.65. Also, the GI50 at 24 h in [5] was determined as 440 µM.
As to `CC(C)CCCC(C)CCOc1ccc[n+](CC(O)(P(=O)([O-])O)P(=O)(O)O)c1` (stereo not drawn), the GI50 at 24 h in data set [5] was 1100 µM.
On the same count and under the same terms, the figure for `CC(C)CCCC(C)CCNc1ccc[n+](CC(P(=O)([O-])O)P(=O)(O)O)c1` (stereo not drawn) is 440 µM.
